Results reported in ChEMBL document CHEMBL4014327 (J Med Chem, 2017).
≈ marks a conversion by molar mass, not a printed value.

Tests used:
[1] = target: Interleukin-1 receptor-associated kinase 1 (Homo sapiens) (UniProt P51617); test: Inhibition of recombinant human GST-tagged IRAK1 expressed in baculovirus at 200 nM
CYP2C8 = CYP2C8 (Homo sapiens, UniProt P10632); test: Inhibition of CYP2C8 in human liver microsomes at 3 uM; type: ADME
[2] = Oral bioavailability in Wistar Han rat at 5 mg/kg administered as single dose; type: ADME, organism-based; conditions: in vivo
Rattus norvegicus [3] = test: Inhibition of LPS induced TNFalpha secretion in Sprague-Dawley rat assessed as decrease in TNFalpha level in serum at 0.3 mg/kg, po pretreated for 1 hr followed by LPS challenge measured after 1.5 hrs relative to control; type: functional
How it was run: (§1)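 Male Sprague-Dawley rats, 6-8 weeks old, n = 6-9 per group. Test article was given orally at 0.3, 1, 3 or 30 mg/kg as a solution or suspension in 0.5% methylcellulose and 2% Tween 80 in water; controls received vehicle alone. Ultrapure LPS (0.01 mg/kg) was given iv 1 h later. Blood was drawn 1.5 h after challenge, and serum TNF was measured by MSD.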

Rattus norvegicus [4] = test: Inhibition of LPS induced TNFalpha secretion in Sprague-Dawley rat assessed as decrease in TNFalpha level in serum at 1 mg/kg, po pretreated for 1 hr followed by LPS challenge measured after 1.5 hrs relative to control; type: functional; how it was run: as §1
Plasma [5] = test: Free plasma concentration in Sprague-Dawley rat LPS model at 3 mg/kg, po after 2.5 hrs; type: ADME, organism-based; conditions: in vivo
How it was run: (§2)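 Male Sprague−Dawley rats, 6−8 weeks old, n = 6−9 per group. Dosed orally at 0.3, 1, 3 or 30 mg/kg in 0.5% methylcellulose/2% Tween 80 in water. Ultrapure LPS 0.01 mg/kg iv given 1 h after dosing. Plasma exposure taken 2.5 h after oral dosing and reported as free concentration using fraction unbound in rat plasma.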

[6] = Volume of distribution at steady state in Beagle dog at 1 mg/kg, iv administered as single dose; type: ADME, organism-based, Canis lupus familiaris; conditions: in vivo, read-out: Vdss
How it was run: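 Single-dose pharmacokinetic study in male animals, with iv and separate oral administration. Steady-state volume of distribution was derived from plasma concentrations after the iv dose.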

[7] = Oral bioavailability in Beagle dog at 5 mg/kg administered as single dose; type: ADME, organism-based, Canis lupus familiaris; conditions: in vivo
[8] = target: Leucine-rich repeat serine/threonine-protein kinase 2 (Homo sapiens) (UniProt Q5S007); test: Inhibition of recombinant human GST-tagged LRRK2 expressed in baculovirus at 200 nM
Chain of Leucine-rich repeat serine/threonine-protein kinase 2 (Homo sapiens) (Q5S007 whole entry): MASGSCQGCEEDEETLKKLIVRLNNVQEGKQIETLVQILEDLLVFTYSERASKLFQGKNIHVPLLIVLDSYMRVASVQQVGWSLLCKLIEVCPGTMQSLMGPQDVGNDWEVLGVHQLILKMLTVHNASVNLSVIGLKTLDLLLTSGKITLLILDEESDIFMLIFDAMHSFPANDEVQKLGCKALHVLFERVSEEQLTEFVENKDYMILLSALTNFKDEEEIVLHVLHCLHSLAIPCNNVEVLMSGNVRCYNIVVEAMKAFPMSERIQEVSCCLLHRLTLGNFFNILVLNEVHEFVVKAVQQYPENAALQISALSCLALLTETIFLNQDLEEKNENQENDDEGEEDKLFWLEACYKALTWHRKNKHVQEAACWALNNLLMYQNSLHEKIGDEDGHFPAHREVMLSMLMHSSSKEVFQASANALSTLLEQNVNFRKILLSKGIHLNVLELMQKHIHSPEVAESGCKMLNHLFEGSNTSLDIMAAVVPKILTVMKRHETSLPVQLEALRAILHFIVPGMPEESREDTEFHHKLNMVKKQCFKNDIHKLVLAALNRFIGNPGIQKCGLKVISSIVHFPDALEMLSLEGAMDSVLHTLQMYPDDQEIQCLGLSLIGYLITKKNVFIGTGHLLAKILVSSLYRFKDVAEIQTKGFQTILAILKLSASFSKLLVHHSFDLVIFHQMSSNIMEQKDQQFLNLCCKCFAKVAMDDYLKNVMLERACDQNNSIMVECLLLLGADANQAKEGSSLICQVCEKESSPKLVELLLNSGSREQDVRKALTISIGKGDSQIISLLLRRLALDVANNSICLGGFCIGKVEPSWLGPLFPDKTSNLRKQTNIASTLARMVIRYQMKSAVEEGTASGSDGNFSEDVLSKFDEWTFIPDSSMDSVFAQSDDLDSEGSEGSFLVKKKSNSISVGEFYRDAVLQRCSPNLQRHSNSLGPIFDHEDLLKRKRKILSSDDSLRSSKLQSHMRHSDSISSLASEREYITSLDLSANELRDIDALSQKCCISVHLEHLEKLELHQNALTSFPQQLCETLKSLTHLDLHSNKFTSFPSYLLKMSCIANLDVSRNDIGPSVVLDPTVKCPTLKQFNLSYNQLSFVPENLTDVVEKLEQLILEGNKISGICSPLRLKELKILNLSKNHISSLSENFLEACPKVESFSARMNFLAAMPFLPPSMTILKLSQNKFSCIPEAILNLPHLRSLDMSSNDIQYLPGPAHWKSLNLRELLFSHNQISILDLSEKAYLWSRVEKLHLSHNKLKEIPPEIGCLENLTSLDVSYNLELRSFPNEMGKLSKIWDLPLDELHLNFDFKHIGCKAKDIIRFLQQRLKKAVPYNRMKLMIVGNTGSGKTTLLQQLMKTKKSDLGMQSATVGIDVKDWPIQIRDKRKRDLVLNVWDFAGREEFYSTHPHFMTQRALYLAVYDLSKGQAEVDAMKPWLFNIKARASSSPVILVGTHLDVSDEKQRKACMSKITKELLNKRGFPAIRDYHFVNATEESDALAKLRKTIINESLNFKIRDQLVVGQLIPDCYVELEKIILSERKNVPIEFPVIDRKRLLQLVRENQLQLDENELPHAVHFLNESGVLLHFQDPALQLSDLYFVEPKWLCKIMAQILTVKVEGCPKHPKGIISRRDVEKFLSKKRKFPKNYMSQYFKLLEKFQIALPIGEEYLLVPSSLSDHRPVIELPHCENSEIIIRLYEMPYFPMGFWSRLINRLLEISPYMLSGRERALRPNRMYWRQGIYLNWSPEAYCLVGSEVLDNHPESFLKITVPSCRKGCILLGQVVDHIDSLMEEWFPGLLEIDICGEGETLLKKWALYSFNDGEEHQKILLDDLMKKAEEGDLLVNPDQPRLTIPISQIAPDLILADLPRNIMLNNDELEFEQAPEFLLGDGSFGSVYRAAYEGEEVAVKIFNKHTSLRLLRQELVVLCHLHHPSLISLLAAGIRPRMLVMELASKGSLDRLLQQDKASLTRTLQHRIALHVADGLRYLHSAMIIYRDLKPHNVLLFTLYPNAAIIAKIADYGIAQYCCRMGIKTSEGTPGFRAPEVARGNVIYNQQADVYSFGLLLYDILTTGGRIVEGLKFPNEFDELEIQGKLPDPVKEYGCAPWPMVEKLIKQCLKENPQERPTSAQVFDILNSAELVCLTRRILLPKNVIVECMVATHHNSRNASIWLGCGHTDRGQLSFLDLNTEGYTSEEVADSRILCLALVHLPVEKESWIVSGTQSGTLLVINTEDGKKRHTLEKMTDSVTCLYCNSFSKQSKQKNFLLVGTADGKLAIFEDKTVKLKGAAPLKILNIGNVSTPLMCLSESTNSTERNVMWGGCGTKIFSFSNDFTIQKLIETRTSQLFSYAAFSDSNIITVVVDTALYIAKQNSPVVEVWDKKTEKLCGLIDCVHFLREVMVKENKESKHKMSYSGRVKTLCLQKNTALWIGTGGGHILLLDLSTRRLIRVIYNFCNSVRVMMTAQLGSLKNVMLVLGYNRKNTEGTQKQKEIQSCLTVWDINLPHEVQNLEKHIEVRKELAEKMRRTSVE

[9] = Half life in Wistar Han rat at 1 mg/kg, iv administered as single dose; type: ADME, organism-based; conditions: in vivo
[10] = target: T1, Interleukin-1 receptor-associated kinase 4 (Homo sapiens) (UniProt Q9NWZ3); test: Inhibition of IRAK4 in human THP1 cell lysate at 200 nM
T1 sequence (whole entry): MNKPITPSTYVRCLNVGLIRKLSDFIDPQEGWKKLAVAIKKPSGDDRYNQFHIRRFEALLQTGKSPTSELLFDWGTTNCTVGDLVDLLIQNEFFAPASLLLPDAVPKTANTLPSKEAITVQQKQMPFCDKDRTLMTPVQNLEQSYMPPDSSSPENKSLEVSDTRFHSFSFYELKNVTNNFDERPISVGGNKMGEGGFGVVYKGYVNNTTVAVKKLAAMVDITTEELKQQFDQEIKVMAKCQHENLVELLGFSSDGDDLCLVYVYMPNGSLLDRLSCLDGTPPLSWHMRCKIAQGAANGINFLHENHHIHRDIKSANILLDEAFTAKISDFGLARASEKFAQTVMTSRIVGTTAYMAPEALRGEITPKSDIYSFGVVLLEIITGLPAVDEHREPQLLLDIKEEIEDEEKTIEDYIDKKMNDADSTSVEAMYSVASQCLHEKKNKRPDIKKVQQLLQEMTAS

CYP2D6 = CYP2D6 (Homo sapiens, UniProt P10635); test: Inhibition of CYP2D6 in human liver microsomes at 3 uM; type: ADME
Chain of CYP2D6 (P10635 whole entry): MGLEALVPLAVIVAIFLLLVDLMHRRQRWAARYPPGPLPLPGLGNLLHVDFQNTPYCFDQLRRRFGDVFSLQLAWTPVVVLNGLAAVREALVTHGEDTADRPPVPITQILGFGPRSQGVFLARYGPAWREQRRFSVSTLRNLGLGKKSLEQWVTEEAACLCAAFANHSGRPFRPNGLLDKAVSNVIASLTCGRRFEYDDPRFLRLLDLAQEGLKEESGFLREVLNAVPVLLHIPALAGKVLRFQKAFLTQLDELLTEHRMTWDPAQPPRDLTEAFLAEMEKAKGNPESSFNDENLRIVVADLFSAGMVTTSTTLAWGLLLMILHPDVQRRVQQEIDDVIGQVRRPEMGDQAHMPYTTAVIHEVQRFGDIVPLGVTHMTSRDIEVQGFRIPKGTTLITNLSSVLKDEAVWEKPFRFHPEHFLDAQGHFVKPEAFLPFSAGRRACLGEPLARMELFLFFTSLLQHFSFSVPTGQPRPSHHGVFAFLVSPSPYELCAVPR

CYP1A2 = CYP1A2 (Homo sapiens, UniProt P05177); test: Inhibition of CYP1A2 in human liver microsomes at 3 uM; type: ADME
Chain of CYP1A2 (P05177 whole entry): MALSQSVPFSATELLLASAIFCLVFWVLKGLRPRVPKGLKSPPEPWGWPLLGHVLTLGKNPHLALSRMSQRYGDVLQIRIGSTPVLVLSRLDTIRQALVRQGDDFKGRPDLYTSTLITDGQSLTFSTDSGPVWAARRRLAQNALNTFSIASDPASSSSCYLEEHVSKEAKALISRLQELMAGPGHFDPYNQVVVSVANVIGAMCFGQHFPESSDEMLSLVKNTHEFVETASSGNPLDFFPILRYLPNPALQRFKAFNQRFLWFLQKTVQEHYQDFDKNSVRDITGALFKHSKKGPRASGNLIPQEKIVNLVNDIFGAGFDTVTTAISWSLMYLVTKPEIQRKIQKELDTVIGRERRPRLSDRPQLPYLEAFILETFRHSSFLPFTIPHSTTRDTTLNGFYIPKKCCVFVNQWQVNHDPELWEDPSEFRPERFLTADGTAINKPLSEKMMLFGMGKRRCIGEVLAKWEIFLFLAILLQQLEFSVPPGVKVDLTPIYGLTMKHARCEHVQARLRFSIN

CYP3A4 = CYP3A4 (Homo sapiens, UniProt P08684); test: Inhibition of CYP3A4 in human liver microsomes at 3 uM; type: ADME
Rattus norvegicus [11] = test: Plasma clearance in Wistar Han rat at 1 mg/kg, iv administered as single dose; type: ADME, organism-based; conditions: in vivo
Plasma [12] = test: Free plasma concentration in Sprague-Dawley rat LPS model at 1 mg/kg, po after 2.5 hrs; type: ADME, organism-based; conditions: in vivo; how it was run: as §2
[13] = Oral bioavailability in cynomolgus monkey at 5 mg/kg administered as single dose; type: ADME, organism-based, Macaca fascicularis; conditions: in vivo
[14] = Half life in cynomolgus monkey at 1 mg/kg, iv administered as single dose; type: ADME, organism-based, Macaca fascicularis; conditions: in vivo
Rattus norvegicus [15] = test: Inhibition of LPS induced TNFalpha secretion in Sprague-Dawley rat assessed as decrease in TNFalpha level in serum at 30 mg/kg, po pretreated for 1 hr followed by LPS challenge measured after 1.5 hrs relative to control; type: functional; how it was run: as §1
[16] = target: Casein kinase I isoform gamma-1 (Homo sapiens) (UniProt Q9HCP0); test: Inhibition of recombinant human full length GST-tagged CK1gamma1 expressed in baculovirus at 200 nM
[17] = target: Vascular endothelial growth factor receptor 2 (Homo sapiens, UniProt P35968); test: Inhibition of human recombinant VEGFR2 at 10 uM using CAGAGAIETDKEYYTVKD as substrate after 60 mins by Lance method
Canis familiaris = test: Plasma clearance in Beagle dog at 1 mg/kg, iv administered as single dose; type: ADME, organism-based, Canis lupus familiaris; conditions: in vivo
[18] = Solubility of compound in phosphate buffer at pH 6.7; type: physicochemical
How it was run: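 Solubility of crystalline material measured in phosphate-buffered saline pH 6.7, unbuffered water pH 8.1 and simulated fasted-state intestinal fluid pH 6.5, reported in μg/mL.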

Rattus norvegicus [19] = test: Inhibition of LPS induced TNFalpha secretion in po dosed Sprague-Dawley rat assessed as decrease in TNFalpha level in serum pretreated for 1 hr followed by LPS challenge measured after 1.5 hrs relative to control; type: functional, organism-based; how it was run: as §1
Cytochrome P450 2C19 = Cytochrome P450 2C19 (Homo sapiens, UniProt P33261); test: Time dependent inhibition of CYP2C19 in human liver microsomes at 100 uM; type: ADME
Chain of Cytochrome P450 2C19 (P33261 whole entry): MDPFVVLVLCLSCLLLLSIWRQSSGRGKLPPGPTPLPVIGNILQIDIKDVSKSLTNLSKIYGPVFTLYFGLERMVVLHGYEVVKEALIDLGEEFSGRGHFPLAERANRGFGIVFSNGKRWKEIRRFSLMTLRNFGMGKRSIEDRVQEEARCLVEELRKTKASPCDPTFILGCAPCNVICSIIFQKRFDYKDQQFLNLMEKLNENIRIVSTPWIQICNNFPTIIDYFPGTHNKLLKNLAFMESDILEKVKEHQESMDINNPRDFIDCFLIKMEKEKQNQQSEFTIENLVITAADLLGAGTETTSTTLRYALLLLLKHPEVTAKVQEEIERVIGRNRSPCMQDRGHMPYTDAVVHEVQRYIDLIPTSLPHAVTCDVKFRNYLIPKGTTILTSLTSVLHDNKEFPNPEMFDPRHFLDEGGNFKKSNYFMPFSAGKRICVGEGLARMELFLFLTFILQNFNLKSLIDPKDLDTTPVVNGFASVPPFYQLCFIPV
How it was run: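 Time-dependent inhibition assessed in pooled human liver microsomes with probe substrates, test compound at 100 μM.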

Chain of Interleukin-1 receptor-associated kinase 1 (Homo sapiens) (P51617 whole entry, looked up): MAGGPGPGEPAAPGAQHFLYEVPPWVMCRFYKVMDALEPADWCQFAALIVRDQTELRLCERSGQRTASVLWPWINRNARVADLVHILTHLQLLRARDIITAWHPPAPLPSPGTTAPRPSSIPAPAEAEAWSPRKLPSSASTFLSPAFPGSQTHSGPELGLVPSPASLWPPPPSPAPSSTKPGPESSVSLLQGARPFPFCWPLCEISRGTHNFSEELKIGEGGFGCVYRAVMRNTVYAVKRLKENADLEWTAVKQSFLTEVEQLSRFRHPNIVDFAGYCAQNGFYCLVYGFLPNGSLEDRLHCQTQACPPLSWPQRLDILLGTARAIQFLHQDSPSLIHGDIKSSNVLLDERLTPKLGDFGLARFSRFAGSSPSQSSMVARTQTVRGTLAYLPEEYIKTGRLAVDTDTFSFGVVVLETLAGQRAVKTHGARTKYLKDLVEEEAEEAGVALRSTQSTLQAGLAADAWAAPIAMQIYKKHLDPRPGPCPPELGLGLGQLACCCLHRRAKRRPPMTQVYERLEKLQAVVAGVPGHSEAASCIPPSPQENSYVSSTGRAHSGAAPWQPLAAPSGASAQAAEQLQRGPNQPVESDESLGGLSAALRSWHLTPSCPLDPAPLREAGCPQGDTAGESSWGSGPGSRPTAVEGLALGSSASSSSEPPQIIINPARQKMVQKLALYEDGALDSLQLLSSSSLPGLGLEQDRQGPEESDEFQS

Work on `CC[C@@H]1[C@H](F)C(=O)N[C@@H]1COc1nccc2cc(C(N)=O)c(OC)cc12` [ZIMLOVISERTIB] yielded an inhibition [1] greater than 70%, an inhibition at 3 µM (CYP2C8) of less than 5% and a bioavailability [2] of 34 to 50%. The inhibition in vivo at 0.3 mg/kg (Rattus norvegicus [3]) was 12%, the inhibition in vivo at 1 mg/kg (Rattus norvegicus [4]) was 52% and the “Cp(f)” value (Plasma [5]) was 19 nM. The Vd [6] was 0.77 L/kg, the bioavailability [7] was 41% and the inhibition [8] was greater than 70%. It also gave a half-life [9] of 0.6 h, an inhibition [10] greater than 50% and an inhibition at 3 µM (CYP2D6) of less than 5%. For the same compound, the inhibition at 3 µM (CYP1A2) was less than 5%, the inhibition at 3 µM (CYP3A4) was less than 5% and the clearance (Rattus norvegicus [11]) was 56 mL/min/kg. The “Cp(f)” value (Plasma [12]) was 7.7 nM, the bioavailability [13] was 6.9% and the half-life [14] was 1.7 h. For the same compound, the inhibition in vivo at 30 mg/kg (Rattus norvegicus [15]) was 87%, the inhibition [16] was greater than 70% and the inhibition [17] was greater than 50%. For the same compound, the clearance (Canis familiaris) was 10 mL/min/kg, the solubility [18] was 57 µg/mL (≈ 158 µM) and the inhibition (Rattus norvegicus [19]) was “Dose-dependent effect”. The TDI (Cytochrome P450 2C19) was “Not Active”.
